By IC50 is commonly meant the concentration that gives 50% inhibition. Low values mean greater potency, high ones weaker potency. A word on the Ki: it is the equilibrium dissociation constant of an inhibitor or competing ligand from its target. The low end stands for tighter binding, the high end for weaker binding. In general, Km refers to the substrate concentration at which the rate is half of its maximum.

Data set [1] addresses T1, Sodium-dependent serotonin transporter (Rattus norvegicus, UniProt P31652). The data set is described as follows: Inhibition of high affinity 5-HT uptake at concentration of 1 uM. In kind it is functional.
For data set [2], the target named is T1, Sodium-dependent serotonin transporter. The data set is described as follows: Inhibition constant of high-affinity 5-HT uptake. The essentials:
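Rat forebrain crude synaptosomes took up [3H]serotonin (0.727 Ci/mmol) for 3 min at 30 °C, with and without inhibitor, as for the choline assay. IC50 came from nonlinear regression or Hill plots over 5–10 inhibitor concentrations. Ki was derived with Cheng-Prusoff, using the serotonin transport Km measured over 10 nM to […] substrate.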

Data set [3] is filed under the species Rattus norvegicus. Put plainly: (§1) Inhibition of high affinity dopamine uptake at concentration of 1 uM. In kind it is functional.
The species entered for data set [4] is Rattus norvegicus. Put plainly: Michaelis-Menten constant was reported for high affinity transport of choline. In kind it is functional. The procedure, abridged: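 Rat forebrain crude synaptosome aliquots (0.27–0.3 mg protein) were equilibrated at 30 °C. [3H]choline was added at 10 nM to 10 μM and uptake run 3 min, within the linear range. Parallel 0 °C incubations corrected for nonspecific binding and diffusion. Reactions were stopped by ice cooling, centrifuged at 800g, and the pellets washed with ice-cold KRB.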

In data set [5] the target is T2, Sodium-dependent dopamine transporter (Rattus norvegicus, UniProt P23977). The data set is described as follows: Inhibition constant of high-affinity dopamine uptake. The essentials: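 Crude synaptosomes from adult male Long-Evans rat forebrain (Gray–Whittaker method) were incubated with [3H]dopamine (0.72 Ci/mmol) for 3 min at 30 °C alongside 0 °C blanks, with inhibitor at 5–10 concentrations between 10 µM and 10 mM. Uptake was stopped on ice and pellets were washed in KRB. IC50 came from regression or Hill plots, and Ki from Cheng–Prusoff using dopamine Km 1.4 µM.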

For data set [6], the target named is T2, Sodium-dependent dopamine transporter. Described as §1. The format is functional.
Substrate in data set [7]: C[N+](C)(C)CC(O)c1ccc(O)c(O)c1
Substrate in data set [8]: C[N+](C)(C)CC(O)c1ccc(O)c(O)c1
This is another data set of the same source.

Substrate in data set [9]: C[N+](C)(C)CC(O)c1ccc(O)c(O)c1
The source holds these as a separate data set.

Substrate in data set [10]: C[N+](C)(C)CC(O)c1ccc(O)c(O)c1
This is another data set of the same source.

Substrate in data set [11]: C[N+](C)(C)CC(O)c1ccc(O)c(O)c1
The source holds these as a separate data set.

Substrate in data set [12]: C[N+](C)(C)CC(O)c1ccc(O)c(O)c1
The source holds these as a separate data set.

In the case of `C[N+](C)(C)c1cccc(O)c1O`, the IC50 in data set [1] turned out to be 213 µM; in the data set filed under Rattus norvegicus [3] it was 196 µM. For the same molecule, the Ki in data set [2] came to 90 µM. Also, the Km in the data set filed under Rattus norvegicus [4] is 1000 µM.
Consider `C[N+](C)(C)CC(O)c1ccc(O)c(O)c1` (centres undefined) [CATECHOLINE], for which the Ki stood at 530 µM in [5] and 390 µM in data set [2]. Moreover, the values for the IC50 in data set [1] and in data set [6] were 3600 µM and 949 µM, respectively.

B1: Sodium-dependent serotonin transporter (Rattus norvegicus), P31652 (protein)
chain: METTPLNSQKVLSECKDREDCQENGVLQKGVPTTADRAEPSQISNGYSAVPSTSAGDEASHSIPAATTTLVAEIRQGERETWGKKMDFLLSVIGYAVDLGNIWRFPYICYQNGGGAFLLPYTIMAIFGGIPLFYMELALGQYHRNGCISIWRKICPIFKGIGYAICIIAFYIASYYNTIIAWALYYLISSLTDRLPWTSCTNSWNTGNCTNYFAQDNITWTLHSTSPAEEFYLRHVLQIHQSKGLQDLGTISWQLTLCIVLIFTVIYFSIWKGVKTSGKVVWVTATFPYIVLSVLLVRGATLPGAWRGVVFYLKPNWQKLLETGVWVDAAAQIFFSLGPGFGVLLAFASYNKFNNNCYQDALVTSVVNCMTSFVSGFVIFTVLGYMAEMRNEDVSEVAKDAGPSLLFITYAEAIANMPASTFFAIIFFLMLITLGLDSTFAGLEGVITAVLDEFPHIWAKRREWFVLIVVITCVLGSLLTLTSGGAYVVTLLEEYATGPAVLTVALIEAVAVSWFYGITQFCSDVKEMLGFSPGWFWRICWVAISPLFLLFIICSFLMSPPQLRLFQYNYPHWSIVLGYCIGMSSVICIPTYIIYRLISTPGTLKERIIKSITPETPTEIPCGDIRMNAV
B1: the Vmax (pM min-1 mg-1) in [7] came out at 23. The Km in data set [8] turned out to be 150 µM.

B2: Sodium-dependent dopamine transporter (Rattus norvegicus), P23977 (protein)
chain: MSKSKCSVGPMSSVVAPAKESNAVGPREVELILVKEQNGVQLTNSTLINPPQTPVEAQERETWSKKIDFLLSVIGFAVDLANVWRFPYLCYKNGGGAFLVPYLLFMVIAGMPLFYMELALGQFNREGAAGVWKICPVLKGVGFTVILISFYVGFFYNVIIAWALHYFFSSFTMDLPWIHCNNTWNSPNCSDAHASNSSDGLGLNDTFGTTPAAEYFERGVLHLHQSRGIDDLGPPRWQLTACLVLVIVLLYFSLWKGVKTSGKVVWITATMPYVVLTALLLRGVTLPGAMDGIRAYLSVDFYRLCEASVWIDAATQVCFSLGVGFGVLIAFSSYNKFTNNCYRDAIITTSINSLTSFSSGFVVFSFLGYMAQKHNVPIRDVATDGPGLIFIIYPEAIATLPLSSAWAAVFFLMLLTLGIDSAMGGMESVITGLVDEFQLLHRHRELFTLGIVLATFLLSLFCVTNGGIYVFTLLDHFAAGTSILFGVLIEAIGVAWFYGVQQFSDDIKQMTGQRPNLYWRLCWKLVSPCFLLYVVVVSIVTFRPPHYGAYIFPDWANALGWIIATSSMAMVPIYATYKFCSLPGSFREKLAYAITPEKDHQLVDRGEVRQFTLRHWLLL
Turning to B2, the Km in data set [9] was 1400 µM. In addition, the Vmax (pM min-1 mg-1) in data set [10] turned out to be 53.

B3: Sodium- and chloride-dependent creatine transporter 1 (Rattus norvegicus), P28570 (protein)
chain: MAKKSAENGIYSVSGDEKKGPLIVSGPDGAPSKGDGPAGLGAPSSRLAVPPRETWTRQMDFIMSCVGFAVGLGNVWRFPYLCYKNGGGVFLIPYVLIALVGGIPIFFLEISLGQFMKAGSINVWNICPLFKGLGYASMVIVFYCNTYYIMVLAWGFYYLVKSFTTTLPWATCGHTWNTPDCVEIFRHEDCANASLANLTCDQLADRRSPVIEFWENKVLRLSTGLEVPGALNWEVTLCLLACWVLVYFCVWKGVKSTGKIVYFTATFPYVVLVVLLVRGVLLPGALDGIIYYLKPDWSKLGSPQVWIDAGTQIFFSYAIGLGALTALGSYNRFNNNCYKDAIILALINSGTSFFAGFVVFSILGFMATEQGVHISKVAESGPGLAFIAYPRAVTLMPVAPLWAALFFFMLLLLGLDSQFVGVEGFITGLLDLLPASYYFRFQREISVALCCALCFVIDLSMVTDGGMYVFQLFDYYSASGTTLLWQAFWECVVVAWVYGADRFMDDIACMIGYRPCPWMKWCWSFFTPLVCMGIFIFNVVYYKPLVYNNTYVYPWWGEAMGWAFALSSMLCVPLHLLGCLLRAKGTMAERWQHLTQPIWGLHHLEYRAQDADVRGLTTLTPVSESSKVVVVESVM
Take B3: the Km in [11] came out at 2040 µM. Further, the Vmax (pM min-1 mg-1) in data set [12] amounted to 22.

Values taken from ChEMBL document CHEMBL1126723, “Inhibition and inactivation of presynaptic cholinergic markers using redox-reactive choline analogs” (J Med Chem, 1993).
